The values that follow come from ChEMBL document CHEMBL4609987, “Structure-activity relationship study of the pyridine moiety of isothiazolo[4,3-b]pyridines as antiviral agents targeting cyclin G-associated kinase” (Bioorg Med Chem, 2020).

One series concerns dengue virus type 2. Put plainly: Antiviral activity against Dengue virus 2 infected in human HuH7 cells incubated for 48 hrs by luciferase reporter gene assay. Conditions: Huh-7, 48 h. For orientation: Reporter assays use an easily measured gene product as a stand-in for the process of interest.
The nature of series [1]: Cytotoxicity against human HuH7 cells assessed as reduction in cell viability incubated for 48 hrs by alamar blue reagent based cell viability assay. Further details: species or system Huh-7. The method in brief: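 Run in parallel on the same DENV2-infected Huh7 cultures (MOI 0.05, 4 h infection). Viability measured with AlamarBlue per the manufacturer's protocol, with fluorescence detected at 560 nm. CC50 calculated as the half-maximal cytotoxic concentration.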

In series [2] the target is T1, Cyclin-G-associated kinase (Homo sapiens, UniProt O14976).
T1 sequence (O14976 whole entry): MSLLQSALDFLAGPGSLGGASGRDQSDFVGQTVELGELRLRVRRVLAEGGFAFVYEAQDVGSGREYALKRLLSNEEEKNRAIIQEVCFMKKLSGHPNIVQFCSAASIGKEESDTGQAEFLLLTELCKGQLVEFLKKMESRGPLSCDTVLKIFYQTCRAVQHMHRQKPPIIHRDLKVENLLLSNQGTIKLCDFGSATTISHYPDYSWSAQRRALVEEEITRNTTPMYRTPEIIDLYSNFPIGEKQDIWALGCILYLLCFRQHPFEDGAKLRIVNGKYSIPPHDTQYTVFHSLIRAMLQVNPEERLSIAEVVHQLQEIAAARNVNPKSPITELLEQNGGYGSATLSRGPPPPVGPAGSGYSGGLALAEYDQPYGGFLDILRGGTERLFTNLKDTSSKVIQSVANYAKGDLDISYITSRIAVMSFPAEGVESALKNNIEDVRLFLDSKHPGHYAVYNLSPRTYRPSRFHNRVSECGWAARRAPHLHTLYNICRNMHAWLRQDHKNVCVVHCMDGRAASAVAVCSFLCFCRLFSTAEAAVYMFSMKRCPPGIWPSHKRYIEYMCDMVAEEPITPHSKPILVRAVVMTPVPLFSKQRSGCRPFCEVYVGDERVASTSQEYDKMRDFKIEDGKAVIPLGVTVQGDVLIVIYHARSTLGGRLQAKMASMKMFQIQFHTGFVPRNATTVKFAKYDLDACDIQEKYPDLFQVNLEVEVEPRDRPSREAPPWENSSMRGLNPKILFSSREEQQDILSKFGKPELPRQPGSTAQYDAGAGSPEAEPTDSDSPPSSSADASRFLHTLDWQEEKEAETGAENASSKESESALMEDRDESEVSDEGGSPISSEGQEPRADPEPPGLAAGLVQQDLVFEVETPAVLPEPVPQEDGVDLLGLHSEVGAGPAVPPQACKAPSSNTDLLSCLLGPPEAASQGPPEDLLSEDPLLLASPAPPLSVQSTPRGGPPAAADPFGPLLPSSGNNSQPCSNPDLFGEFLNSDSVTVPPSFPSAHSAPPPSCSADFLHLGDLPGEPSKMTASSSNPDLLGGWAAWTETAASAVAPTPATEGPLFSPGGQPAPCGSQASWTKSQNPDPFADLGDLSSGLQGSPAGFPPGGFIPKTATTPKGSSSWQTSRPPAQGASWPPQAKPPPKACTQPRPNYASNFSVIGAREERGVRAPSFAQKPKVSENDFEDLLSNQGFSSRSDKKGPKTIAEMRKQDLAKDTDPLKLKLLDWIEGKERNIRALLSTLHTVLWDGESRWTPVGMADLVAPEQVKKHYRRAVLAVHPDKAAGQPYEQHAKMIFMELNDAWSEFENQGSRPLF
Put plainly: Inhibition of tracer 222 binding to recombinant human GST-tagged GAK (1 to 329 residues) expressed in insect cells incubated for 1 hr by Lanthascreen assay. Background: In TR-FRET formats the signal depends on donor and acceptor labels being close together.

Some results are limits rather than exact numbers.

Turning to `COc1cc(-c2cnc3c(N4C[C@@H](C)O[C@@H](C)C4)snc3c2)ccc1N`, a half-maximal response with dengue virus type 2 (EC50) required 0.82 µM. Also, the CC50 at 48 h in series [1] is > 25 µM. Moreover, the IC50 in series [2] amounted to 39.4 nM.

In the series on dengue virus type 2, `COc1cc(-c2cnc3c(N4C[C@@H](C)O[C@@H](C)C4)snc3c2)ccc1C(=O)NCc1ccccc1` displayed an EC50 of 5.83 µM. The CC50 at 48 h in series [1] is > 10 µM.

Turning to `C[C@@H]1CN(c2snc3cc(/C=C/c4ccccc4)cnc23)C[C@H](C)O1`, the IC50 in series [2] is > 3330 nM.

As to `COc1cccc(-c2ccc3nsc(N4C[C@@H](C)O[C@@H](C)C4)c3n2)c1`, the concentration for a half-maximal effect (EC50) with dengue virus type 2 is > 10 µM. Further, in series [1], the CC50 at 48 h was > 10 µM.

`C[C@@H]1CN(c2snc3cc(C#Cc4ccccc4)cnc23)C[C@H](C)O1`: the IC50 in series [2] is > 10000 nM.

With `COc1ccc(-c2ccc3nsc(N4C[C@@H](C)O[C@@H](C)C4)c3n2)cc1OC`, the EC50 with dengue virus type 2 came to 1.05 µM. In addition, the CC50 at 48 h in series [1] is > 10 µM.

`COc1cc(-c2cnc3c(N4C[C@@H](C)O[C@@H](C)C4)snc3c2)cc(OC)c1OC` displayed an EC50 in the series with dengue virus type 2 of 2.79 µM. The CC50 at 48 h in series [1] is > 10 µM.

In turn, `COc1cc(-c2cnc3c(N4C[C@@H](C)O[C@@H](C)C4)snc3c2)ccc1C(=O)N1CCCC1` returned a half-maximal effective concentration (EC50) in the series on dengue virus type 2 of 8.85 µM. In addition, in series [1], the CC50 at 48 h is > 10 µM.

With `COc1cc(-c2cnc3c(N4C[C@@H](C)O[C@@H](C)C4)snc3c2)ccc1C(=O)Nc1ccccc1`, the IC50 in series [2] was > 370 nM.

For `COc1cc(-c2cnc3c(N4C[C@@H](C)O[C@@H](C)C4)snc3c2)ccc1C(=O)O`, the EC50 in the series on dengue virus type 2 was > 10 µM. The 50% cytotoxic concentration (CC50) at 48 h in series [1] was > 10 µM.

In the series on dengue virus type 2, `COc1cc(-c2cnc3c(N4C[C@@H](C)O[C@@H](C)C4)snc3c2)ccc1C(N)=O` had a concentration giving a half-maximal response (EC50) of 10.1 µM. Also, the CC50 at 48 h in series [1] is > 10 µM.

In the case of `COc1ccc(-c2cnc3c(N4C[C@@H](C)O[C@@H](C)C4)snc3c2)cn1`, the IC50 in series [2] is > 3330 nM.

Consider `C[C@@H]1CN(c2snc3ccc(-c4ccc(C(F)(F)F)cc4)nc23)C[C@H](C)O1`, for which the half-inhibitory concentration (IC50) in series [2] was > 370 nM.

In the series with dengue virus type 2, `C#Cc1cccc(Nc2ncnc3cc(OCCOC)c(OCCOC)cc23)c1` [ERLOTINIB] yielded a half-maximal effective concentration (EC50) of 1.22 µM. Moreover, the half-maximal cytotoxic concentration (CC50) at 48 h in series [1] is > 10 µM.

By EC50 is commonly meant the concentration at which the effect is half-maximal. Lower therefore signals an effect from little substance. As a reminder, the CC50 is the concentration giving 50% cytotoxicity. The term IC50 denotes the concentration at which inhibition is half-maximal.
